Assay results reported in ChEMBL document CHEMBL3992553, “New nitrofurans amenable by isocyanide multicomponent chemistry are active against multidrug-resistant and poly-resistant Mycobacterium tuberculosis” (Bioorg Med Chem, 2017).
≈ marks a conversion by molar mass, not a printed value.

How the values were obtained:
Pseudomonas aeruginosa [1] = assay: Antibacterial activity against Pseudomonas aeruginosa PA7 DSM 24068 after 18 hrs; format: functional; conditions: PA7 DSM 24068, 18 h
How it was run: (§1)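 Broth microdilution MIC. Gram-negatives grown overnight at 37 °C in Müller-Hinton broth + 1% glucose, pH 7.2; Gram-positives in trypticase soy broth with yeast extract, pH 7.2. Inoculum 5×10^5 cfu/mL final. Serial dilutions from 100 µM down to 0.2 µM, DMSO ≤1%. 18 h at 37 °C, moist; OD600. MIC = lowest concentration completely suppressing growth.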

Staphylococcus aureus [2] = assay: Antibacterial activity against methicillin-resistant Staphylococcus aureus DSM 11822 after 18 hrs; format: functional; conditions: DSM 11822, 18 h; how it was run: as §1
Staphylococcus aureus [3] = assay: Antibacterial activity against methicillin-resistant Staphylococcus aureus RKI 11-02670 after 18 hrs; format: functional; conditions: RKI 11-02670, 18 h; how it was run: as §1
Enterococcus faecium = assay: Antibacterial activity against Enterococcus faecium DSM 20477 after 18 hrs; format: functional; conditions: DSM 20477, 18 h; how it was run: as §1
Escherichia coli [4] = assay: Growth inhibition of Escherichia coli DSM 1116 at 100 uM after 18 hrs relative to control; format: functional; conditions: DSM 1116, 18 h, read-out: GI
How it was run: (§2)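 Gram-negative culture grown overnight at 37 °C in Müller-Hinton broth + 1% glucose, pH 7.2, then tested at 5×10^5 cfu/mL final. Compound at 100 µM from DMSO stock, DMSO ≤1%. Incubated 18 h at 37 °C under moist conditions. OD600 read; value reported as % growth inhibition.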

Pseudomonas aeruginosa [5] = assay: Growth inhibition of Pseudomonas aeruginosa PA7 DSM 24068 at 100 uM after 18 hrs relative to control; format: functional; conditions: PA7 DSM 24068, 18 h, read-out: GI; how it was run: as §2
[6] = system: Mycobacterium tuberculosis; assay: Antimycobacterial activity against Mycobacterium tuberculosis H37Rv after 7 days by REMA; format: functional; conditions: 168 h
How it was run: (§3)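 REMA. 3-week H37Rv culture (2nd generation on Löwenstein–Jensen) vortexed with glass beads, set to 1.0 McFarland in 7H9, diluted 20-fold in 7H9 + OADC. 2-fold dilutions, final 1.6–400 µg/mL, 200 µL wells. 7 days at 35 °C, then resazurin 18 h. Fluorescence ex 520/em 590. MIC where signal plateaued or matched the 1% population control (t test).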

[7] = system: Mycobacterium tuberculosis; assay: Antimycobacterial activity against Mycobacterium tuberculosis H37Rv after 7 days by microbroth dilution method; format: functional; conditions: 168 h; how it was run: as §3
Escherichia coli [8] = assay: Antibacterial activity against Escherichia coli DSM 1116 after 18 hrs; format: functional; conditions: DSM 1116, 18 h; how it was run: as §1
Acinetobacter baumannii = assay: Antibacterial activity against Acinetobacter baumannii DSM 30007 after 18 hrs; format: functional; conditions: DSM 30007, 18 h; how it was run: as §1
Klebsiella pneumoniae = assay: Antibacterial activity against Klebsiella pneumoniae DSM 11678 after 18 hrs; format: functional; conditions: DSM 11678, 18 h; how it was run: as §1
[9] = (§4) Cytotoxicity against mouse L929 cells assessed as reduction in cell viability after 5 days by WST1 assay; format: cell-based; conditions: mouse, L929 cells
How it was run: (§5)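 KB-3-1 or L929 cells, 1500 per well, in DMEM + 5% FBS. Exposed to serially diluted compound for 5 days. WST-1 added, plates incubated at 37 °C (20 min for KB-3-1), absorbance read at 450 nm (reference 600 nm). Viability given as % of controls.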

L929 = assay: as §4; format: cell-based; conditions: Mus musculus, L929, 120 h; how it was run: as §5
[10] = (§6) Cytotoxicity against human KB-3-1 cells assessed as reduction in cell viability after 5 days by WST1 assay; format: cell-based; conditions: human, KB-3-1 cells; how it was run: as §5
KB 3-1 = assay: as §6; format: cell-based; conditions: Homo sapiens, KB 3-1, 120 h; how it was run: as §5
[11] = (§7) Cytotoxicity against human MCF7 cells assessed as reduction in cell viability after 5 days by WST1 assay; format: cell-based; conditions: human, MCF7 cells
How it was run: (§8)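 MCF-7 cells, 3000 per well, in RPMI + 5% FBS, 0.5% NEAA, 0.5% GlutaMAX and insulin 5 µg/mL. Exposed to serially diluted compound for 5 days. WST-1 incubation 2 h at 37 °C, absorbance read at 450 nm (reference 600 nm). Viability given as % of controls.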

MCF7 = assay: as §7; format: cell-based; conditions: Homo sapiens, MCF7, 120 h; how it was run: as §8
[12] = Cytotoxicity against human FS4-LTM cells assessed as reduction in cell viability after 24 hrs by WST1 assay; format: cell-based
How it was run: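 FS4-LTM conditionally immortalized human fibroblasts, kept without doxycycline for primary-like behaviour, in DMEM + 5% FBS. Exposed to serially diluted compound for 24 h. WST-1 added, plates incubated at 37 °C, absorbance read at 450 nm (reference 600 nm). Viability given as % of controls set to 100%.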

Compound: NCC[C@H](O)C(=O)N[C@@H]1C[C@H](N)[C@@H](O[C@H]2O[C@H](CN)[C@@H](O)[C@H](O)[C@H]2O)[C@H](O)[C@H]1O[C@H]1O[C@H](CO)[C@@H](O)[C@H](N)[C@H]1O [AMIKACIN]
- EC50 (Pseudomonas aeruginosa [1]): 3.8 mg/L
- MIC (Pseudomonas aeruginosa [1]): 4.5 mg/L

Compound: CC1(C(=O)NCc2ccccc2)CCCC(=O)N1/N=C/c1ccc([N+](=O)[O-])o1 (stereo unspecified)
- MIC (Staphylococcus aureus [2]): 100 µM (≈ 38.4 µg/mL)
- EC50 (Staphylococcus aureus [3]): 75 µM
- MIC (Staphylococcus aureus [3]): 100 µM (≈ 38.4 µg/mL)
- MIC (Enterococcus faecium): > 100 µM
- inhibition of growth at 100 µM (Escherichia coli [4]): 87%
- inhibition of growth at 100 µM (Pseudomonas aeruginosa [5]): 85%
- MIC [6]: 65 µM (≈ 25 µg/mL)

Compound: O=[N+]([O-])c1ccc(C2=NOC(c3ccc(N4CCC(Oc5ccc(OC(F)(F)F)cc5)CC4)c(F)c3)C2)o1 (stereo unspecified)
- MIC [7]: 0.001 mg/L (≈ 1.87 nM)

Compound: CC1(C(=O)NCc2ccccc2)CSCC(=O)N1/N=C/c1ccc([N+](=O)[O-])o1 (stereo unspecified)
- MIC (Staphylococcus aureus [2]): > 100 µM
- EC50 (Staphylococcus aureus [3]): 64 µM
- MIC (Staphylococcus aureus [3]): > 100 µM
- EC50 (Enterococcus faecium): > 100 µM
- MIC (Enterococcus faecium): > 100 µM
- EC50 (Escherichia coli [8]): > 100 µM
- MIC (Escherichia coli [8]): > 100 µM
- EC50 (Pseudomonas aeruginosa [1]): > 100 µM
- MIC (Pseudomonas aeruginosa [1]): > 100 µM
- EC50 (Acinetobacter baumannii): > 100 µM
- MIC (Acinetobacter baumannii): > 100 µM
- EC50 (Klebsiella pneumoniae): > 100 µM
- MIC (Klebsiella pneumoniae): > 100 µM
- MIC [6]: > 100 µM

Compound: CC(C)(C)NC(=O)C1(C)CCC(=O)N1/N=C/c1ccc([N+](=O)[O-])o1 (stereo unspecified)
- MIC (Staphylococcus aureus [2]): > 100 µM
- EC50 (Staphylococcus aureus [3]): 91 µM
- MIC (Staphylococcus aureus [3]): > 100 µM
- MIC (Enterococcus faecium): > 100 µM
- inhibition of growth at 100 µM (Escherichia coli [4]): 86%
- inhibition of growth at 100 µM (Pseudomonas aeruginosa [5]): 92%
- MIC [6]: > 100 µM

Compound: CC1(C(=O)NCc2ccc(Cl)cc2)CCC(=O)N1/N=C/c1ccc([N+](=O)[O-])o1 (stereo unspecified)
- MIC (Staphylococcus aureus [2]): > 100 µM
- EC50 (Staphylococcus aureus [3]): > 100 µM
- MIC (Staphylococcus aureus [3]): > 100 µM
- MIC (Enterococcus faecium): > 100 µM
- inhibition of growth at 100 µM (Escherichia coli [4]): 82%
- inhibition of growth at 100 µM (Pseudomonas aeruginosa [5]): 89%
- MIC [6]: > 100 µM

Compound: CC1(C(=O)NC2CCCCC2)CSCC(=O)N1/N=C/c1ccc([N+](=O)[O-])o1 (stereo unspecified)
- MIC (Staphylococcus aureus [2]): 100 µM (≈ 39.4 µg/mL)
- EC50 (Staphylococcus aureus [3]): 55 µM
- MIC (Staphylococcus aureus [3]): 100 µM (≈ 39.4 µg/mL)
- MIC (Enterococcus faecium): > 100 µM
- MIC (Acinetobacter baumannii): > 100 µM
- inhibition of growth at 100 µM (Escherichia coli [4]): 84%
- inhibition of growth at 100 µM (Pseudomonas aeruginosa [5]): 91%
- MIC (Klebsiella pneumoniae): > 100 µM
- MIC [6]: 32 µM (≈ 12.6 µg/mL)
- IC90 at 120 h [9]: > 100 µM
- IC50 (L929): 50 µM
- IC90 at 120 h [10]: 100 µM
- IC50 (KB 3-1): 16 µM
- IC90 at 120 h [11]: > 100 µM
- IC50 (MCF7): 8.7 µM
- IC50 ([12]; Homo sapiens, FS4-LTM, 24 h): 8.7 to 100 µM
- IC90 at 24 h ([12]; human, FS4-LTM cells): ≥ 100 µM

Compound: CC(C)(C)NC(=O)C1(C)CCCC(=O)N1/N=C/c1ccc([N+](=O)[O-])o1 (stereo unspecified)
- MIC (Staphylococcus aureus [2]): 100 µM (≈ 35 µg/mL)
- EC50 (Staphylococcus aureus [3]): 76 µM
- MIC (Staphylococcus aureus [3]): 100 µM (≈ 35 µg/mL)
- MIC (Enterococcus faecium): > 100 µM
- inhibition of growth at 100 µM (Escherichia coli [4]): 83%
- inhibition of growth at 100 µM (Pseudomonas aeruginosa [5]): 85%
- MIC [6]: 71 µM (≈ 24.9 µg/mL)

Compound: O=C(O)c1cn(C2CC2)c2cc(N3CCNCC3)c(F)cc2c1=O [CIPROFLOXACIN]
- EC50 (Enterococcus faecium): 2.29 mg/L
- MIC (Enterococcus faecium): 8 mg/L
- EC50 (Escherichia coli [8]): 0.01 mg/L
- EC50 (Acinetobacter baumannii): 0.2 mg/L
- MIC (Acinetobacter baumannii): 0.2 mg/L
- EC50 (Klebsiella pneumoniae): 0.05 mg/L
- MIC (Klebsiella pneumoniae): 0.07 mg/L

Compound: CC1(C(=O)NCc2ccccc2)CCC(=O)N1/N=C/c1ccc([N+](=O)[O-])o1 (stereo unspecified)
- MIC (Staphylococcus aureus [2]): 95 µM (≈ 35.2 µg/mL)
- EC50 (Staphylococcus aureus [3]): 67 µM
- MIC (Staphylococcus aureus [3]): 95 µM (≈ 35.2 µg/mL)
- MIC (Enterococcus faecium): > 100 µM
- inhibition of growth at 100 µM (Escherichia coli [4]): 85%
- inhibition of growth at 100 µM (Pseudomonas aeruginosa [5]): 90%
- MIC [6]: > 100 µM
